Assay results from ChEMBL document CHEMBL1155300, “Substituted 3-(4-(1,3,5-triazin-2-yl)-phenyl)-2-aminopropanoic acids as novel tryptophan hydroxylase inhibitors” (Bioorg Med Chem Lett, 2009).
Calls of active or inactive are those of the source. The calls are words filed in the database; no cut-off is given here.

Experiments:
[1] = Volume of distribution at steady state in C57 albino mouse at 1 mg/kg, iv; format: ADME, organism-based; design: dose 1 mg/kg, route intravenous; conditions: in vivo, read-out: Vdss
Method in brief: (§1)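 Male C57-albino mice were used in two groups. One group received a single 1 mg/kg intravenous injection and the other a 10 mg/kg oral gavage dose. Plasma levels gave clearance and Vss (iv), and Cmax, AUC and oral bioavailability (po).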

Mus musculus [2] = test: Reduction of serotonin level in mouse duodenum at 100 mg/kg, ip bid for 5 days; format: functional; design: scale not given: the % may be the effect or the level left; conditions: route intraperitoneal
Method in brief: (§2)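 Mice were dosed at 100 mg/kg twice daily (200 mg/kg/day) for five days, by intraperitoneal injection or oral gavage. 5-HT levels were then measured in blood and intestine (duodenum) and reported as percent decrease.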

RBL-2H3 = test: Inhibition of serotonin biosynthesis in rat RBL2H3 cells after 3 days; format: functional, cell-based; conditions: RBL-2H3, 72 h
Method in brief: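 Serotonin biosynthesis was measured in rat mastocytoma RBL-2H3 cells. EC50 was taken from inhibition of that biosynthesis.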

Mus musculus [3] = test: AUC in C57 albino mouse at 10 mg/kg, po; format: ADME, organism-based, Plasma; design: dose 10 mg/kg, route oral; conditions: in vivo; method in brief: as §1
Mus musculus [4] = test: Reduction of serotonin level in mouse duodenum at 100 mg/kg, po bid for 5 days; format: functional; design: scale not given: the % may be the effect or the level left; method in brief: as §2
[5] = Plasma clearance in C57 albino mouse at 1 mg/kg, iv; format: ADME, organism-based; design: dose 1 mg/kg, route intravenous; method in brief: as §1
Mus musculus [6] = test: Reduction of serotonin level in mouse blood at 100 mg/kg, ip bid for 8 days; format: functional; design: scale not given: the % may be the effect or the level left; conditions: route intraperitoneal
[7] = Cmax in C57 albino mouse at 10 mg/kg, po; format: ADME, organism-based; design: dose 10 mg/kg, route oral; conditions: in vivo; method in brief: as §1
[8] = Oral bioavailability in C57 albino mouse at 10 mg/kg; format: ADME, organism-based; conditions: in vivo; method in brief: as §1
Mus musculus [9] = test: Reduction of serotonin level in mouse blood at 100 mg/kg, ip bid for 5 days; format: functional; design: scale not given: the % may be the effect or the level left; conditions: route intraperitoneal; method in brief: as §2
Mus musculus [10] = species on record: Mus musculus; test: Reduction of serotonin level in mouse brain; format: functional, organism-based
Mus musculus [11] = test: Reduction of serotonin level in mouse blood at 100 mg/kg, po bid for 5 days; format: functional; design: scale not given: the % may be the effect or the level left; method in brief: as §2
Mus musculus [12] = test: Reduction of serotonin level in mouse duodenum at 100 mg/kg, ip bid for 8 days; format: functional; design: scale not given: the % may be the effect or the level left; conditions: route intraperitoneal
[13] = target: T1, Tryptophan 5-hydroxylase 1 (Homo sapiens, UniProt P17752); test: Inhibition of human recombinant TPH1 by continuous fluorescence assay
T1 sequence (P17752 whole entry): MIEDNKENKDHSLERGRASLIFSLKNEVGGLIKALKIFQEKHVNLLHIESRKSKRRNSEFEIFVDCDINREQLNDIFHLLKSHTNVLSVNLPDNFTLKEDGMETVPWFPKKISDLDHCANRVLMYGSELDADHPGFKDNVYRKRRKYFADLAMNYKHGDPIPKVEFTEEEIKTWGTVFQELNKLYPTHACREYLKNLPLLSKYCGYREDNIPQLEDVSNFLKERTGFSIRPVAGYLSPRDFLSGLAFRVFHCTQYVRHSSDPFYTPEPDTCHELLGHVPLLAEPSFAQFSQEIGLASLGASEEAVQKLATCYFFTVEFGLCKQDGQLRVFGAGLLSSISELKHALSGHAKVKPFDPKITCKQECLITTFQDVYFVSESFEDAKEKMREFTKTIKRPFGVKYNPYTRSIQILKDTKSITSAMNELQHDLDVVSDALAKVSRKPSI
Method in brief: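 Purified recombinant human TPH1 was tested in a continuous fluorescence assay. IC50 was taken from inhibition of enzyme activity.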

Row | SMILES | EC50 (RBL-2H3) [nM] | IC50 [13] [nM] | further results
1 | C[C@@H](Nc1nc(N)nc(-c2ccc(C[C@H](N)C(=O)O)cc2)n1)c1ccc2ccccc2c1 | 300 |  | Vd [1]: 0.5 L/kg; Activity (Mus musculus [2]): 37%; AUC (Mus musculus [3]): 1.6 µM·h; Activity (Mus musculus [4]): 38%; clearance [5]: 8.33 mL/min/kg; Activity (Mus musculus [6]): 50%; Cmax [7]: 500 nM; bioavailability [8]: 5%; Activity (Mus musculus [9]): 26%; Activity (Mus musculus [10]): inactive; Activity (Mus musculus [11]): 17%; Activity (Mus musculus [12]): 57%
2 | C[C@H](Nc1nc(N)nc(-c2ccc(C[C@H](N)C(=O)O)cc2)n1)c1ccc2ccccc2c1 | 2800 | 44 | 
3 | CC(Nc1ncnc(-c2ccc(C[C@H](N)C(=O)O)cc2)n1)c1ccc2ccccc2c1 (stereo not given in full) | 16200 | 190 | 
4 | Nc1nc(NCc2ccc(-c3ccc(C(F)(F)F)cc3)cc2)nc(-c2ccc(C[C@H](N)C(=O)O)cc2)n1 | 4100 | 160 | 
5 | Nc1nc(NC(c2ccc3ccccc3c2)C(F)(F)F)nc(-c2ccc(C[C@H](N)C(=O)O)cc2)n1 (stereo not given in full) | 6300 | 330 | 
6 | Nc1nc(NCc2ccc(C(F)(F)F)cc2)nc(-c2ccc(C[C@H](N)C(=O)O)cc2)n1 | 36000 | 120 | 
7 | CC(Nc1nc(N)nc(-c2ccc(C[C@H](N)C(=O)O)cc2)n1)C12CC3CC(CC(C3)C1)C2 (stereo not given in full) | 820 | 19 | 
8 | Nc1nc(NCC2CCCCC2)nc(-c2ccc(C[C@H](N)C(=O)O)cc2)n1 | > 11000 | 120 | 
9 | CC(C)CC(Nc1nc(N)nc(-c2ccc(C[C@H](N)C(=O)O)cc2)n1)c1ccc2ccccc2c1 (stereo not given in full) | > 11000 | 120 | 
10 | CC(C)C(Nc1nc(N)nc(-c2ccc(C[C@H](N)C(=O)O)cc2)n1)c1ccc2ccccc2c1 (stereo not given in full) | 5700 | 250 | 
11 | CC(C)(Nc1nc(N)nc(-c2ccc(C[C@H](N)C(=O)O)cc2)n1)c1ccc2ccccc2c1 | 1700 | 55 | 
12 | N[C@@H](Cc1ccc(-c2nc(NCc3ccc4ccccc4c3)nc(N3CCOCC3)n2)cc1)C(=O)O | > 40000 | 15600 | 
13 | Nc1nc(NCc2ccc(-c3ccccc3)cc2)nc(-c2ccc(C[C@H](N)C(=O)O)cc2)n1 | 1800 | 60 | 
14 | Cc1ccc(-c2ccc(CNc3nc(N)nc(-c4ccc(C[C@H](N)C(=O)O)cc4)n3)cc2)cc1 | 2300 | 14 | 
15 | Nc1nc(NCc2ccc(Oc3ccccc3)cc2)nc(-c2ccc(C[C@H](N)C(=O)O)cc2)n1 | 3400 | 150 | 
16 | CNc1nc(N[C@H](C)c2ccc3ccccc3c2)nc(-c2ccc(C[C@H](N)C(=O)O)cc2)n1 | 10200 | 610 | 

More lines, main results first:

Row | EC50 (RBL-2H3) [nM] | IC50 [13] [nM] | SMILES | further results
17 | 2300 | 150 | CCC(Nc1nc(N)nc(-c2ccc(C[C@H](N)C(=O)O)cc2)n1)c1ccc2ccccc2c1 (stereo not given in full) | 
18 | 9600 | 320 | Nc1nc(OC(c2ccc3ccccc3c2)C(F)(F)F)nc(-c2ccc(C[C@H](N)C(=O)O)cc2)n1 (stereo not given in full) | 
19 | 2100 |  | Nc1nc(NCc2ccc3ccccc3c2)nc(-c2ccc(C[C@H](N)C(=O)O)cc2)n1 | 
20 | 2200 | 7 | Nc1nc(NCc2ccccc2-c2ccccc2)nc(-c2ccc(C[C@H](N)C(=O)O)cc2)n1 | 
21 | 1400 | 38 | Nc1nc(NCc2cccc(-c3ccccc3)c2)nc(-c2ccc(C[C@H](N)C(=O)O)cc2)n1 | 
22 | > 11000 | 500 | Nc1nc(NCc2ccccc2)nc(-c2ccc(C[C@H](N)C(=O)O)cc2)n1 | 
23 | 2500 | 24 | CC(Nc1nc(N)nc(-c2ccc(C[C@H](N)C(=O)O)cc2)n1)c1ccc(-c2ccccc2)cc1 (stereo not given in full) | 
24 | > 11000 | 100 | Cc1ccc(CNc2nc(N)nc(-c3ccc(C[C@H](N)C(=O)O)cc3)n2)cc1C | 
25 | 480 | 50 | C[C@H](c1ccc2ccccc2c1)N(C)c1nc(N)nc(-c2ccc(C[C@H](N)C(=O)O)cc2)n1 | 
